From PubChem BioAssay
hIAP inh – human IAP inhibitors, primary screen, biochemical, luminescence, uHTS. Intestinal-type alkaline phosphatase (Homo sapiens), P09923. purified IAP, CDP-Star luminescence, 30 min. inhibition, % at 10 µM. 0.12% of 330,000 active. AID 2544, 2010;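 active = inhibition reaching a set limit with compound at 10 µM in the primary screen, cut at about 35% in these data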;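 also: plate controls were DMSO wells with enzyme for no effect and no-enzyme buffer wells for full effect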
Target sequence (P09923 whole entry, looked up): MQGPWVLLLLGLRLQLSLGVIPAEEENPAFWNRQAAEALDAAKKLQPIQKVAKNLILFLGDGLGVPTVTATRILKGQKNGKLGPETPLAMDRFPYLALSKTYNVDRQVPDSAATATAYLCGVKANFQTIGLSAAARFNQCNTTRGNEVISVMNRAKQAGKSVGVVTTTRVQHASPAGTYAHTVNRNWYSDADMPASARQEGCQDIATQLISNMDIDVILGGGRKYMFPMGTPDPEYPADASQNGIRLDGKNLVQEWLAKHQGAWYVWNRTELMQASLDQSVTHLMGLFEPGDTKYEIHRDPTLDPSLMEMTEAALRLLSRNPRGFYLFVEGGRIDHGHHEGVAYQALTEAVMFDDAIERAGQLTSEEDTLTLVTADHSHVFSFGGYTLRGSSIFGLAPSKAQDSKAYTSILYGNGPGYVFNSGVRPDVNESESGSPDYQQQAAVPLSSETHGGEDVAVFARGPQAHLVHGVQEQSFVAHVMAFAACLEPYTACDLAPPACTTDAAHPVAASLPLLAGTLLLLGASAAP
mIAP act – activators of mouse IAP, primary screen, biochemical, luminescence, uHTS. AID 2805, 2010. muIAP, CDP-Star luminescence, 30 min; active compounds read high; 1 = vehicle-only enzyme signal, 0 = enzyme-free wells. 0.24% of 330,000 active. activation factor at 10 µM;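 active = activation factor of at least 2 at 20 µM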
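Assay system: mouse IAP enzyme; reagent: chemiluminescent substrate CDP-Star; dosing: test compounds delivered from DMSO solution; schedule: 30 min at room temperature; measured by: luminescence from enzymatic CDP-Star hydrolysis; controls: DMSO-only wells and no-enzyme negative control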
bIAP act – bovine intestinal alkaline phosphatase activators, primary screen, biochemical, bovine IAP, CDP-star luminescence; alkaline phosphatase, intestinal [Bos taurus]; 0.17% of 200,000 active; activation factor at 20 µM; purified bovine IAP, 30 min; active compounds read high; fold of DMSO-control signal, blank-subtracted; AID 1016, 2008;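 active = activation factor of 2 or more at 20 µM, a signal rise over negative controls twice the positive control's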
mIAP inh – inhibitors of mouse IAP, primary screen, biochemical, luminescence, uHTS | intestinal alkaline phosphatase [Mus musculus] | purified mouse IAP, CDP-Star luminescence, 30 min | inhibition, % at 10 µM | 0.2% of 330,000 active;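 active = inhibition of at least 40% at 10 µM in the primary screen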;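 also: plate controls were DMSO with enzyme for no effect and no enzyme wells for full effect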
hIAP activ – human IAP activators, primary screen, biochemical, luminescence, uHTS. Intestinal-type alkaline phosphatase (Homo sapiens), P09923. purified human IAP, CDP-Star luminescence, 30 min; active compounds read high; 1 = vehicle-only enzyme, 0 = enzyme-free background. activation factor at 10 µM. 0.16% of 330,000 active;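 active = activation factor of the enzyme at least 2-fold when tested at 20 µM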
bIAP inhibitor – bovine intestinal alkaline phosphatase inhibitors, primary screen, selectivity assay for TNAP inhibitor project, biochemical, bovine IAP, CDP-star luminescence; 190,000 tested, under 10 active; inhibition, % at 20 µM; purified bovine IAP, 30 min; alkaline phosphatase, intestinal [Bos taurus]; AID 1019, 2008;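 active = over 50% inhibition of intestinal alkaline phosphatase at 20 µM in the single-dose screen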
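Assay system – bovine IAP enzyme · Quantity – bovine IAP at 1/65,000,000 final dilution · Detection – CDP-star luminescence signal · Times – 30 min reaction at room temperature · Also added – CDP-star substrate at 30 µM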
hIAP act confirm – human IAP activators, confirmation, biochemical, luminescence, single concentration, uHTS hits; shares compounds with hIAP activ; purified IAP, CDP-Star luminescence, 30 min; active compounds read low; activation (%Activity, negative = activation), % at 8.3 µM; 10% of 880 active;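 active = at least twofold enzyme activation in any of six single-dose repeats, which the averaged readout prints as negative percent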
Starred values were filed as active, the others as inactive; / = no result shown; + = active, no number. Hits are enriched below; roughly 0.72% of the tested compounds scored in any of these assays.

SMILES	hIAP inh	mIAP act	bIAP act	mIAP inh	hIAP activ	bIAP inhibitor	hIAP act confirm
CCOc1ccccc1CN1CCC(n2nccc2NC(=O)CCCc2ccccc2)CC1	-225.4	1.44	/	-44.0	3.25*	/	-23.6
C[n+]1c(/C=C/c2ccc(O)cc2)ccc2ccccc21	44.5*	0.72	/	28.0	0.555	/	4.1
O=C(CN1C(=O)c2ccccc2S1(=O)=O)NCc1cccs1	45.1*	0.992	/	0.8	0.549	/	-50.2
COc1ccc(CNC(=O)c2csc(Cc3ccccc3)n2)cc1	-104.6	0.9	0.9	10.0	2.05*	9.0	9.3
Cc1cc(OCC(=O)Nc2ncn[nH]2)ccc1Cl	-100.7	1.04	/	-4.0	2.01*	/	-87.0*
COc1ccc(-c2cc(C(=O)NNC(=O)c3csc(N4CCOCC4)n3)c3ccccc3n2)cc1OC	-135.1	0.88	/	12.0	2.35*	/	0.5
COC(=O)c1ccc(C(=O)OC)c(NC(=O)Nc2ccc3c(c2)OCO3)c1	-123.6	0.955	0.9	4.5	2.24*	10.3	+
COC(=O)c1ccc(NC(=O)Nc2ccc(OC)c(OC)c2)cc1	-32.1	1.57	1.2	-56.7	1.32	-22.3	/
COc1ccc(N2CCN(C(=O)Cn3cnc4c(cnn4-c4ccc(C)cc4)c3=O)CC2)cc1	1.8	1.06	1.1	-6.3	0.982	-6.0	/
O=C(O)c1ccccc1C(=O)N1CCN(S(=O)(=O)c2cccc(C(F)(F)F)c2)CC1	2.0	1.02	/	-2.2	0.98	/	/
COc1ccc(N(C(=O)CNC(=O)c2cccs2)C(C(=O)NC2CCCC2)c2cccnc2)cc1 (centres undefined)	-5.7	1.02	1	-2.2	1.06	1.3	/
COc1ccc(NC(=O)c2csc(Cc3ccccc3)n2)cc1	13.1	0.929	0.4	7.1	0.868	/	/
CCOC(=O)C1CCN(C(=O)CCC(=O)NNc2nc3ccccc3c3nc(C)nn23)CC1	-174.8	0.812	/	18.8	2.75*	/	-2.5
Cn1c(=O)c2c(nc(N/N=C/c3cccs3)n2C)n(C)c1=O	-14.7	1.04	/	-3.6	1.15	/	/
Cc1cccc(-c2nc(NCCCN3CCOCC3)c3ccccc3n2)c1	-10.8	0.949	1	5.1	1.11	3.4	/
C#CCOCCOCCOCCNc1nc(N2CCN(C(=O)CCCCCCCCCCNC(=O)Cn3cc(CCCCCN)nn3)CC2)nc(N2CCN(C(=O)CCCCCCCCCCNC(=O)[C@@H]([C@H](C)O)n3cc(C)nn3)CC2)n1	1.5	1.35	/	-34.6	0.985	/	/
Cc1cc(C)cc(C(=O)NCCC(=O)NCc2cc(=O)n(C)c(=O)n2C)c1	8.0	0.988	/	1.2	0.92	/	/
CCOC(=O)CCc1cnccc1-c1cccc(OC)c1O	7.4	0.872	/	12.8	0.926	/	/
S=C(NCc1ccncc1)Nc1ccc(Cl)cc1	-100.5	1.08	0.9	-7.6	2*	6.5	6.6
Cc1ccc(/C=C2\SC(=S)N(C3CCS(=O)(=O)C3)C2=O)cc1 (centres undefined)	1.8	0.863	0.8	13.7	0.982	19.1	/
NC1=NN=C(N2N=C(c3ccco3)CC2(O)C(F)(F)F)n2ncnc2C1 (centres undefined)	-153.3	0.648	1.6	35.2	2.53*	-61.4	-1.2
CCCCn1c(=O)[nH]c(=O)c2c1nc(Cn1ncc(Cl)c(Cl)c1=O)n2CCC	16.2	0.91	/	9.0	0.838	/	/
CC(=O)Nc1ccc(S(=O)(=O)N2CCN(S(=O)(=O)N3CCOCC3)CC2)cc1	-14.7	1.11	/	-11.1	1.15	/	/
O=C(NNc1ncnc2c1cnn2-c1ccc(F)cc1)c1ccco1	-163.3	0.987	/	1.3	2.63*	/	-47.2*
Cc1c(C(=O)NNC(=S)Nc2ccc(S(N)(=O)=O)cc2)oc2ccccc12	-105.4	0.813	/	18.7	2.05*	/	-5.2
SMILES	hIAP inh	mIAP act	bIAP act	mIAP inh	hIAP activ	bIAP inhibitor	hIAP act confirm
O=[N+]([O-])c1ccc(Cl)c(/C=N/n2c(-c3ccncc3)n[nH]c2=S)c1	5.6	0.961	/	3.9	0.944	/	/
Cc1cccc(NS(=O)(=O)c2c(C(=O)N3CCOCC3)c(C)n(C)c2C)c1C	3.0	0.903	/	9.7	0.97	/	/
CCOC(=O)c1c(C)[nH]c(C(=O)N/N=C/c2cc([N+](=O)[O-])ccc2O)c1C	-108.4	0.612	/	38.8	2.08*	/	29.6
O=C(NCC1CCCO1)c1ccc(Br)s1 (centres undefined)	40.1*	0.983	/	1.7	0.599	/	9.4
O=C(CN1C(=O)NC2(CCCc3ccccc32)C1=O)N1CCCCC1 (centres undefined)	-12.8	0.939	/	6.1	1.13	/	/
O=C(COc1ccc(Br)cc1)NCCCn1ccnc1	-155.4	0.994	/	0.6	2.55*	/	50.5
O=S(=O)(Nc1nc2ccccc2nc1NCc1ccco1)c1ccc(Cl)cc1	-8.7	0.897	1.1	10.3	1.09	-14.2	/
CCOCCCNC(=O)CCC(=O)NNc1nc2ccccc2c2nc(-c3ccccc3)nn12	-109.0	0.834	0.9	16.6	2.09*	7.7	48.4
CCCCC(=O)NC(=S)Nc1ccccc1C(=O)Nc1ccccc1	-1.2	0.953	1	4.7	1.01	3.5	/
Cc1cc(C)n(C(=O)C23CC4CC(CC(C4)C2)C3)n1	-135.6	0.865	1	13.5	2.36*	1.5	-125.8*
COc1ccc(N2CCN(S(=O)(=O)CCNC(=O)c3ccc(Br)o3)CC2)cc1	-52.3	0.962	/	3.8	1.52	/	/
CCc1ccc2nc(Nc3nc(COC)cc(=O)[nH]3)nc(C)c2c1	-110.5	1.05	1.3	-5.5	2.11*	-32.3	-30.6
CC(C)NC(=O)/C(C#N)=C\c1ccc(N(C)C)o1	35.1*	0.851	0.6	14.9	0.649	40.5	3.8
O=C(Nc1ccc(F)cc1)C1CCCCC1	-11.2	0.989	1.1	1.1	1.11	-6.0	/
COc1ccc(Oc2ccc(/C=C/C(=O)c3cccc(OC)c3)cc2[N+](=O)[O-])cc1	11.3	0.952	0.9	4.8	0.887	7.4	/
COc1cc(CSc2ncn[nH]2)c(OC)cc1CSc1ncn[nH]1	-171.5	0.876	1.2	12.4	2.71*	-20.0	-11.6
O=c1oc(-c2ccc(O)c(O)c2)cc2cc(O)cc(O)c12	69.2*	0.65	/	35.0	0.308	/	24.7
